{"data": "Experimental data of several laboratories", "target": "Serine/threonine-protein kinase NLK (NLK, Homo sapiens, UniProt Q9UBE8)", "concentration": "1 µM", "Residues used in one study (Q9UBE8 1-527)": "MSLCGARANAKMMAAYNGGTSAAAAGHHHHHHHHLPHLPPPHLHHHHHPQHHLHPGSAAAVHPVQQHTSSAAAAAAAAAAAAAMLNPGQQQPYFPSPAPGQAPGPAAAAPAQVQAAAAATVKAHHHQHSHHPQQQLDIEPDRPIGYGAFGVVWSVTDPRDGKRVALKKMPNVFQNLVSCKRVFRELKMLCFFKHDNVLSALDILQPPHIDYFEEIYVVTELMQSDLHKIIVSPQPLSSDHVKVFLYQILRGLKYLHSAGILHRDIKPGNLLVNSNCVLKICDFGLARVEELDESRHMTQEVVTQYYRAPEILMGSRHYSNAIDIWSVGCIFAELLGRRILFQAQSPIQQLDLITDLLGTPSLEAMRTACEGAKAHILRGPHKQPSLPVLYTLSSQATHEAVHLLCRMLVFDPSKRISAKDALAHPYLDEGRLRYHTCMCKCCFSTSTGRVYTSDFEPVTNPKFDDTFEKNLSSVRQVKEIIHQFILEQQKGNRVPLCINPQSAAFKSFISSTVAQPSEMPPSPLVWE", "note": "Each line is one published result; the experiments were not run side by side."}
{"observed": "binding", "method": "competition with immobilised ligand", "remaining binding": "79%", "Structure (SMILES)": "CCN1CCN(Cc2ccc(C(=O)Nc3ccc(C)c(Oc4ccc5c(c4)CC(=O)N5)c3)cc2C(F)(F)F)CC1"}
{"observed": "binding", "remaining binding": "87%", "Structure (SMILES)": "c1cnn2ncc(-c3ccnc(N4CCC45COC5)n3)c2c1"}
{"observed": "binding", "method": "competition with immobilised ligand", "remaining binding": "72%", "Structure (SMILES)": "O=C(c1ccc(Nc2ncc(Cl)c(-c3cc4ccccc4s3)n2)cc1)N1CCC(N2CCCC2)CC1"}
{"observed": "cell-free assay", "method": "competition with immobilised ligand", "remaining binding": "44%", "Structure (SMILES)": "C[C@H](c1cccc(C#N)c1)n1cc(Cl)cc(C(N)=O)c1=N"}
{"observed": "binding", "remaining binding": "100%", "Structure (SMILES)": "Cc1cnn2ncc(-c3ccnc(N(C)C)n3)c2c1"}
{"observed": "cell-free assay", "method": "competition with immobilised ligand", "remaining binding": "100%", "Structure (SMILES)": "O=C1CCc2cc(Nc3cc(OC4CCOCC4)c([N+](=O)[O-])cc3Cl)ccc2N1"}
{"observed": "binding", "method": "competition with immobilised ligand", "remaining binding": "85%", "Structure (SMILES)": "Nc1ncc2c(n1)-c1c([nH]c3ccc(C#CC4CC4)cc13)CCCC2"}
{"observed": "binding", "method": "competition with immobilised ligand", "remaining binding": "100%", "Structure (SMILES)": "COc1cnc(Nc2cccc(S(N)(=O)=O)c2)nc1N1CCN(c2ccccc2)C(=O)C1"}
{"observed": "binding", "method": "competition with immobilised ligand", "remaining binding": "100%", "Structure (SMILES)": "Cc1c(C(=O)O)cc(-c2ccc(C3CCNCC3)cc2)c2ccc(-c3ccc(C(F)(F)F)cc3)cc12"}
{"observed": "binding", "remaining binding": "100%", "Structure (SMILES)": "CN(C)c1nccc(-c2cnn3ncccc23)n1"}
{"observed": "binding", "method": "competition with immobilised ligand", "remaining binding": "96%", "Structure (SMILES)": "COc1cnc(Nc2cccc(S(N)(=O)=O)c2)nc1N1CCN(c2ccccc2)CC1"}
{"observed": "binding", "method": "competition with immobilised ligand", "remaining binding": "69%", "Structure (SMILES)": "Cc1cnc(Nc2ccc(C(=O)N3CCC(N4CCCC4)CC3)cc2)nc1-c1cc2ccccc2s1"}
{"observed": "cell-free assay", "method": "competition with immobilised ligand", "remaining binding": "100%", "Structure (SMILES)": "CN([C@@H]1CCc2c(CC(=O)O)c3cc(S(C)(=O)=O)ccc3n2C1)S(=O)(=O)c1ccc(F)cc1"}
{"observed": "binding", "remaining binding": "100%", "Structure (SMILES)": "C[C@H]1CCN(c2nccc(-c3cnn4ncccc34)n2)C1"}
{"observed": "cell-free assay", "method": "competition with immobilised ligand", "remaining binding": "100%", "Structure (SMILES)": "CS(=O)(=O)NCC[C@H](NC(=O)c1cncc2c1cnn2-c1ccc(F)cc1)c1ccnc(S(C)(=O)=O)c1"}
{"observed": "binding", "method": "competition with immobilised ligand", "remaining binding": "100%", "Structure (SMILES)": "O=C(NCCCN1CCOCC1)c1ccc(Nc2ncc(Cl)c(-c3ccc(Cl)s3)n2)cc1"}
{"observed": "binding", "remaining binding": "77%", "Structure (SMILES)": "CN(c1nccc(-c2cnn3ncccc23)n1)C1CC1"}
{"observed": "cell-free assay", "method": "competition with immobilised ligand", "remaining binding": "87%", "Structure (SMILES)": "O=C(Nc1ccc(Oc2ccc(F)cc2)cc1)N1CCc2ncccc2[C@H]1c1ccc(F)cc1"}
{"observed": "binding", "remaining binding": "100%", "Structure (SMILES)": "N[C@@H]1CCN(c2nccc(-c3cnn4ncccc34)n2)C1"}
{"observed": "binding", "method": "competition with immobilised ligand", "remaining binding": "90%", "Structure (SMILES)": "O=C(Nc1c[nH]nc1C(=O)NC1CCNCC1)c1cc(F)cc(F)c1"}
{"observed": "binding", "remaining binding": "74%", "Structure (SMILES)": "CN(C)c1nccc(-c2cnc3ncccn23)n1"}
{"observed": "cell-free assay", "method": "competition with immobilised ligand", "remaining binding": "96%", "Structure (SMILES)": "C[C@@H]1CN(c2cc(-c3nn(C)c4ccc(OC5(C)CC5)cc34)ncn2)C[C@H](C)O1"}
